Results published in ChEMBL document CHEMBL1126730, “Synthesis and pharmacological evaluation of 4a-phenanthrenamine derivatives acting at the phencyclidine binding site of the N-methyl-D-aspartate receptor complex” (J Med Chem, 1993).

Experiments:
Glutamate NMDA receptor [1] = test: Binding affinity towards PCP site of the NMDA receptor was measured by displacement of […] in […]; format: tissue-based, Brain
[2] = Partition coefficient (logP) (HPLC); format: physicochemical; settings: octanol/water
[3] = molecular target: T1, Glutamate NMDA receptor (Rattus norvegicus) (UniProt P35439+Q00959+Q00960+Q00961+Q62645+Q8VHN2+Q9R1M7); test: Percent inhibition at PCP site of NMDA receptor complex was measured by displacement of […] in whole rat brain homogenate at 10 E-7 M; format: tissue-based
Procedure, shortened: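 [3H]TCP displacement from rat brain membrane preparation (cortical membranes in the methods; whole-brain homogenate in the assay description), following a previously published procedure.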

[4] = molecular target: T1, Glutamate NMDA receptor (Rattus norvegicus); test: Evaluated in vivo for its NMDA antagonist activity by the inhibition of NMDA-induced lethality in mice; format: functional, organism-based; settings: Mus musculus; target entry is the homologue from another species
Procedure, shortened: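 CF-1 mice, 22-28 g. Test agent or vehicle (0.9% saline, 5 mL/kg) was given by retrobulbar injection 5 min before a 25 mg/kg NMDA bolus given retrobulbar in the other eye. Endpoint was prevention of lethality.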

Glutamate NMDA receptor [5] = test: Ability to inhibit glutamate induced accumulation of [45 [Ca2+]] in cultured rat cortical neurons; format: functional
Procedure, shortened: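 Fetal rat cortical hemisphere dissociated cultures used on day 14-16 after plating. Medium was serum- and Mg-free HBSS with 1.4 mM CaCl2, pH 7.4 (35 mM bicarbonate), 37 °C, 5% CO2. Cells were exposed 30 min to 100 μM L-glutamate (final) plus [45Ca2+] (2 μCi/mL) ± test agent, washed with saline, lysed, and counted. Baseline was subtracted.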

Mus musculus = species: Mus musculus; test: Testing for ataxia was done by using an inverted screen technique; format: functional
Procedure, shortened: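 Inverted-screen test in CF-1 mice (22-28 g), scored 5 min after retrobulbar test agent in 0.9% saline (5 mL/kg), immediately before NMDA injection.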

[6] = Partition coefficient was measured using a standard shake flask (SF) method at pH 7.4.; format: physicochemical; settings: octanol/water
Procedure, shortened: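 Shake-flask partitioning at pH 7.4.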

SMILES | IC50 (Glutamate NMDA receptor [1]) [nM] | ED50 [4] [mg/kg] | IC50 (Glutamate NMDA receptor [5]) [nM] | Ataxia (Mus musculus) [mg/kg] | further results
CNC12CC=CCC1COc1ccccc12 (stereo not drawn) | 122 | – | – | – | –
CNC12CCC(CN)CC1CCc1ccccc12 (stereo not drawn) | – | – | – | – | logP [2]: 2; inhibition [3]: 8%
CNC1c2ccccc2CCC12CCCC2 (stereo not drawn) | – | – | – | – | inhibition [3]: 8%
NC12CCCCC1CCc1ccccc12 (stereo not drawn) | – | 0.64 | – | – | –
NCC1CCC2(N)c3ccccc3CCC2C1 (stereo not drawn) | – | – | – | – | inhibition [3]: 1%
CNC12CC=CCC1CCc1ccc(OC)cc12 (stereo not drawn) | 21 | 4.1 | 410 | 1 | –
CC1(N)c2ccccc2CCC12CCCC2 (stereo not drawn) | – | – | – | – | inhibition [3]: 5%
NC12CCCCC1CCc1ccccc12 (single isomer, unassigned; form 1) | 11.3 | – | 480 | <0.3 | –
CC1CC2CCCCC2(N)c2ccccc21 (stereo not drawn) | 508 | – | – | – | logP [2]: 3.59; logD [6]: 1.61
CNC12CC=CCC1CC(C)c1ccccc12 (stereo not drawn) | 654 | – | – | – | –
CNC1(C)c2ccccc2CCC12CCCC2 (stereo not drawn) | – | – | – | – | inhibition [3]: 5%
CN(C)C12CCCCC1CCc1ccccc12 (stereo not drawn) | 21 | 1.6 | 1630 | <0.3 | –
CN[C@@]12CCCCC1CCc1ccccc12 (stereo partly drawn) | 41.5 | 0.97 | 810 | 1 | –
CNC12CCCCC1CC(=O)c1ccccc12 (stereo not drawn) | 270 | – | – | – | logP [2]: 2.41; logD [6]: 0.78
CNC12CC=CCC1CCc1sccc12 (stereo not drawn) | 57 | – | – | – | –
CNC12CC(O)CCC1CCc1ccccc12 (stereo not drawn) | 500 | – | – | – | logP [2]: 2.37
NC12CC=CCC1CCc1ccc(O)cc12 (stereo not drawn) | 28 | 4.6 | 1600 | 1.5 | –
NC12CC=CCC1COc1ccccc12 (stereo not drawn) | 399 | – | – | – | –
C[C@]12N[C@H](Cc3ccccc31)c1ccccc12 [DIZOCILPINE] | – | – | – | 0.3 | –
CN[C@@]12CCCCC1CSc1ccccc12 (stereo partly drawn) | 199 | – | – | – | –
CNC12CCCCC1CSc1ccccc12 (stereo not drawn) | 62 | 0.7 | 710 | 1.5 | logP [2]: 3.88; logD [6]: 1.54
NC12CCCCC1CCc1ccc(O)cc12 (stereo not drawn) | 7.5 | 5.5 | 520 | 3 | –
NC12CCCCC1CCc1ccccc12 (single isomer, unassigned; form 2) [listing 1 of 2 here] | – | 10 | – | – | –
CC1CC2CC=CCC2(N)c2ccccc21 (stereo not drawn) | 2460 | – | – | – | logP [2]: 3.4; logD [6]: 1.89
CNC1(c2ccccc2Cl)CCCCC1=O (stereo not drawn) [KETAMINE] | – | 6 | 8860 | 10 | logD [6]: 2.18
NC12CCCCC1CCc1ccccc12 (single isomer, unassigned; form 2) [listing 2 of 2 here] | 113 | – | 2250 | <3 | –
N#CC1CCC2(N)c3ccccc3CCC2C1 (stereo not drawn) | – | – | – | – | inhibition [3]: 2%
CCNC12CCCCC1CSc1ccccc12 (stereo not drawn) | 523 | – | – | – | –
C=CCNC12CCCCC1CCc1ccccc12 (stereo not drawn) | 86 | 10 | 920 | <1 | –
NC1c2ccccc2CCC12CCCCC2 (stereo not drawn) | 3400 | – | – | – | –
